This note sets out measurements from ChEMBL document CHEMBL1141405, “Design and synthesis of novel sulfonamide-containing bradykinin hB2 receptor antagonists. 2. Synthesis and structure-activity relationships of alpha,alpha-cycloalkylglycine sulfonamides” (J Med Chem, 2007).

For test [1], the target named is T1, B2 bradykinin receptor (Cavia porcellus) (UniProt O70526).
T1 sequence (whole entry): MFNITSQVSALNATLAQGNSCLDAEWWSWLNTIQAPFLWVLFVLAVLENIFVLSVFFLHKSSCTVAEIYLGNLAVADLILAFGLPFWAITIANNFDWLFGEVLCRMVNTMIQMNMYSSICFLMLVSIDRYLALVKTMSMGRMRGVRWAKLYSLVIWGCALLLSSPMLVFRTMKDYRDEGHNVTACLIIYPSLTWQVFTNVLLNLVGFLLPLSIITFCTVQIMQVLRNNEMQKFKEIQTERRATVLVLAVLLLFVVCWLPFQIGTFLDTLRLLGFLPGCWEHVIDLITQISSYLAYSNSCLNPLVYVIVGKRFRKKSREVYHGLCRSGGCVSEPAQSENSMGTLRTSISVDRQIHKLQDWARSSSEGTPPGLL
Kind of test: Inhibition of BK-induced bronchoconstriction in Dunkin Hartley guinea pig at 300 nmol/kg, it. The test is classed as functional. Also noted: scale not given: the % may be the effect or the level left. In a few lines: (§1)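 Compound was given intratracheally to anaesthetized guinea pigs. Five min later, BK (10 nmol/kg iv) challenge was given and repeated every 30 min for 210 min. Pulmonary insufflation pressure was monitored. Result is Σ%: residual BK response as % of basal, normalized to control at 5–210 min time points, expressed as % of theoretical maximum.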

Test [2] concerns the target T2, B2 bradykinin receptor (Cavia porcellus, UniProt O70526).
T2 sequence (O70526 whole entry): T1 sequence (whole entry)
Kind of test: Antagonist potency on BK-induced contraction of guinea pig ileum longitudinal smooth muscle. The test is classed as functional, tissue-based. The settings on record: read-out: pA2 (converted).

Test [3] deals with T3, B2 bradykinin receptor (Homo sapiens, UniProt P30411).
T3 sequence (P30411 whole entry): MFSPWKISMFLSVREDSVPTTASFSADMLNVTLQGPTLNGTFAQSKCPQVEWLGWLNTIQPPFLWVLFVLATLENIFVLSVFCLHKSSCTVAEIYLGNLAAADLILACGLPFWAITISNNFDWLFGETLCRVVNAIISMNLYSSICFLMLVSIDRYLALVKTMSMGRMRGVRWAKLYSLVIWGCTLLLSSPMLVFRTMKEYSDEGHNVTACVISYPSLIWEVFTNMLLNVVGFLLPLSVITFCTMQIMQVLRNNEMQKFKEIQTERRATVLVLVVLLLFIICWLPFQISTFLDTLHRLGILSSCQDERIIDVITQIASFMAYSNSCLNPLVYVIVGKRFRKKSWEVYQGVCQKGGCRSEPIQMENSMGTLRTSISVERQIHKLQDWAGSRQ
Kind of test: Displacement of [3H]BK from human bradykinin B2 receptor transfected in CHO cells. The test is classed as cell-based. In a few lines: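 pKi from inhibition of specific [3H]-BK binding to membrane preparations of CHO cells stably transfected with the human B2 receptor.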
Background: In a radioligand displacement assay an active substance lowers the binding of a labelled ligand.

Test [4] deals with T3, B2 bradykinin receptor. The test can be described thus: Antagonist potency at human bradykinin B2 receptor assessed as effect on inositol monophosphate accumulation in CHOdhfr- cells. The test is classed as functional, cell-based. The note with it: read-out: pA2 (converted). In a few lines: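 pA2 derived from antagonism of bradykinin-stimulated inositol monophosphate accumulation in CHOdhfr- cells stably transfected with the human B2 receptor.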

Another test has as its target T4, B1 bradykinin receptor (Homo sapiens, UniProt P46663).
T4 sequence (P46663 whole entry): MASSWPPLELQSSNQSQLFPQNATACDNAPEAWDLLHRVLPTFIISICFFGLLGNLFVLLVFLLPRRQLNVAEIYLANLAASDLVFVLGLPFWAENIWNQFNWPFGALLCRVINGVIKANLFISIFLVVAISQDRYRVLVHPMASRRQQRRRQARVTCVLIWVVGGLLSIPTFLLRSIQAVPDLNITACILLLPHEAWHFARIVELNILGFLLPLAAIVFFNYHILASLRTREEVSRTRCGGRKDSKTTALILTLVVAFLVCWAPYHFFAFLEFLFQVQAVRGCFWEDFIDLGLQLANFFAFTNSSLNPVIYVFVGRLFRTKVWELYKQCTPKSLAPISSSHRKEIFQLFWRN
The test can be described thus: Binding affinity to human bradykinin B1 receptor.

The target in test [5] is T1, B2 bradykinin receptor (Cavia porcellus). Kind of test: Effect on BK-induced hypotension in Dunkin Hartley guinea pig at 300 nmol/kg, it. The test is classed as functional. In short, it runs like this:
(§2)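 Compound was given intratracheally to anaesthetized guinea pigs. Five min later, BK (10 nmol/kg iv) challenge was given and repeated every 30 min for 210 min. Blood pressure was monitored. Result is Σ%: residual BK response as % of basal, normalized to control at each observation time (5–210 min), expressed as % of theoretical maximum.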

Test [6] shares this target. The test can be described thus: Inhibition of BK-induced bronchoconstriction in Dunkin Hartley guinea pig at 30 nmol/kg, it. The test is classed as functional. Further details: scale not given: the % may be the effect or the level left. In short, it runs like this: as §1
For another test, the species on record is Homo sapiens. The test can be described thus: Activity at nicotinic receptor at 1 uM.
Test [7] concerns the target T1, B2 bradykinin receptor (Cavia porcellus). The test can be described thus: Inhibition of BK-induced bronchoconstriction in Dunkin Hartley guinea pig at 10 nmol/kg, it. The test is classed as functional. Further details: scale not given: the % may be the effect or the level left. In short, it runs like this: as §1
Test [8] shares this target. The test can be described thus: Effect on BK-induced hypotension in Dunkin Hartley guinea pig at 100 nmol/kg, it. The test is classed as functional. In a few lines:
as §2

Test [9] addresses Muscarinic acetylcholine receptor (Homo sapiens) (UniProt P20309+P08173+P11229+P08172+P08912). Kind of test: Activity at muscarinic receptor at 1 uM. The test is classed as protein assay.
Test [10] addresses T1, B2 bradykinin receptor (Cavia porcellus). Kind of test: Inhibition of BK-induced bronchoconstriction in Dunkin Hartley guinea pig at 100 nmol/kg, it. The test is classed as functional. Further details: scale not given: the % may be the effect or the level left. In a few lines:
as §1

Calls of active or inactive are those of the source. No cut-off for these calls is given here.

As for `Cc1cc(C)c2cccc(OCc3c(Cl)ccc(S(=O)(=O)NC4(C(=O)N5CCN(C(=O)C[C@@H](N)CCCN(C)C)CC5)CCCC4)c3Cl)c2n1`, the Activity in test [1] was 21%; in test [5], 51%. Further, the Kb on B2 bradykinin receptor [2] was 0.0398 nM; on B2 bradykinin receptor [4], 1.58 nM. Besides, the Ki on B2 bradykinin receptor [3] is 0.631 nM; at B1 bradykinin receptor it was over 10000 nM.
As to `Cc1cc(C)c2cccc(OCc3c(Cl)ccc(S(=O)(=O)NC4(C(=O)N5CCN(C(=O)[C@@H](N)CCC[N+](C)(C)C)CC5)CCOCC4)c3Cl)c2n1` [FASITIBANT], the Activity is 39% in test [6], 63% in [7], 60% in [8] and 13% in [10]. The result (in the test filed under Homo sapiens; in test [9]) was inactive. On B1 bradykinin receptor, this compound showed a Ki of over 10000 nM.
Consider `Cc1cc(C)c2cccc(OCc3c(Cl)ccc(S(=O)(=O)N4CCC[C@@H]4C(=O)NCCCNC(=O)c4ccc(C(=N)N)cc4)c3Cl)c2n1`, for which the Activity is 96% in test [1], 73% in test [7] and 100% in test [5]. Also, the Kb at B2 bradykinin receptor [2] was 0.316 nM; at B2 bradykinin receptor [4], 0.398 nM. Also, the results for the Ki on B2 bradykinin receptor [3] and at B1 bradykinin receptor were 0.398 nM and over 10000 nM, respectively.
On to `Cc1cc(C)c2cccc(OCc3c(Cl)ccc(S(=O)(=O)NC4(C(=O)N5CCN(C(=O)[C@@H](N)CCCCN(C)C)CC5)CCCC4)c3Cl)c2n1`, for which the Activity in test [1] came to 29%; in test [5], 67%. Besides, the Kb at B2 bradykinin receptor [2] was 0.158 nM; at B2 bradykinin receptor [4], 0.794 nM. Further, the Ki at B2 bradykinin receptor [3] is 1.58 nM; at B1 bradykinin receptor, over 10000 nM.
Consider `Cc1cc(C)c2cccc(OCc3c(Cl)ccc(S(=O)(=O)NC(C)(C)C(=O)N4CCN(C(=O)[C@@H](N)CCCN(C)C)CC4)c3Cl)c2n1`, for which the Activity in test [1] is 39%; in test [5], 79%. Also, the Kb at B2 bradykinin receptor [2] is 0.1 nM. The same compound gave a Ki on B1 bradykinin receptor of over 10000 nM.
In the case of `Cc1cc(C)c2cccc(OCc3c(Cl)ccc(S(=O)(=O)NC4(C(=O)N5CCN(C(=O)[C@@H](N)CCCCNC(=N)N)CC5)CCCC4)c3Cl)c2n1`, the Activity in test [1] came to 36%; in test [5], 75%. Also, the results for the Kb at B2 bradykinin receptor [2] and at B2 bradykinin receptor [4] were 0.1 nM and 0.251 nM, respectively. Also, the inhibition constant (Ki) is 1 nM at B2 bradykinin receptor [3] and over 10000 nM on B1 bradykinin receptor.
For `Cc1cc(C)c2cccc(OCc3c(Cl)ccc(S(=O)(=O)NC(C)(C)C(=O)N4CCN(C(=O)[C@@H](N)CCCCN(C)C)CC4)c3Cl)c2n1`, the figures for the Activity in test [1] and in test [5] were 37% and 69%, respectively. The Kb on B2 bradykinin receptor [2] is 0.2 nM. Moreover, the Ki at B1 bradykinin receptor was over 10000 nM.
The corresponding values for `Cc1cc(C)c2cccc(OCc3c(Cl)ccc(S(=O)(=O)NC(C)(C)C(=O)N4CCN(C(=O)C[C@@H](N)CCCN(C)C)CC4)c3Cl)c2n1` are 20%, 63%, 0.1 nM and over 10000 nM.
In the case of `Cc1cc(C)c2cccc(OCc3c(Cl)ccc(S(=O)(=O)NC(C)(C)C(=O)N4CCN(C(=O)[C@@H](N)CCCCNC(=N)N)CC4)c3Cl)c2n1`, the Activity was determined as 54% in test [1] and 78% in test [5]. Further, the Kb was 0.1 nM on B2 bradykinin receptor [2] and 0.794 nM on B2 bradykinin receptor [4]. Also, the values for the Ki on B2 bradykinin receptor [3] and at B1 bradykinin receptor were 0.631 nM and over 10000 nM, respectively.

A word on the Ki: it is a dissociation constant, usually derived from enzyme kinetics or from competition with a known ligand.
